According to ChEMBL document CHEMBL2029252, “Pharmacophore-based small molecule CXCR4 ligands” (Bioorg Med Chem Lett, 2012):
The source made the active and inactive calls. The calls are words filed in the database; no cut-off is given here.

How the values were obtained:
[1] = target: C-X-C chemokine receptor type 4 (Homo sapiens) (UniProt P61073); experiment: Displacement of [125I]-CXCL12 from CXCR4 expressed in human Jurkat cells at 10 uM relative to T140; type: cell-based
Summary of the method: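 Competition for [125I]-CXCL12 binding to Jurkat cells, test compounds at 10 µM. Percent inhibition expressed relative to that given by the reference peptide T140, set at 100%.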

[2] = tested on: Human immunodeficiency virus 1; experiment: Antiviral activity against X4-tropic HIV1 NL4.3 infected in human MT4 cells assessed as protection from virus-induced cytopathogenicity; type: functional, organism-based; settings: Human immunodeficiency virus 1, NL4.3, MT4
Summary of the method: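 MT-4 cells infected with X4 HIV-1 strain NL4-3; readout is protection from virus-induced cytopathogenicity. EC50 = concentration giving 50% protection, mean of at least three independent experiments.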

[3] = Cytotoxicity against human MT4 cells assessed as reduction of cell viability; type: cell-based
[4] = tested on: Human immunodeficiency virus 1; experiment: Antiviral activity against R5-tropic HIV1 NL(AD8) infected in human PM1 cells expressing CCR5 assessed as protection from virus-induced cytopathogenicity at < 100 uM; type: functional, organism-based
[5] = tested on: Human immunodeficiency virus 1; experiment: Antiviral activity against R5-tropic HIV1 NL(AD8) infected in human PM1 cells expressing CCR5 assessed as protection from virus-induced cytopathogenicity; type: functional, organism-based; settings: Human immunodeficiency virus 1, NL(AD8)

Chain of C-X-C chemokine receptor type 4 (Homo sapiens) (P61073 whole entry): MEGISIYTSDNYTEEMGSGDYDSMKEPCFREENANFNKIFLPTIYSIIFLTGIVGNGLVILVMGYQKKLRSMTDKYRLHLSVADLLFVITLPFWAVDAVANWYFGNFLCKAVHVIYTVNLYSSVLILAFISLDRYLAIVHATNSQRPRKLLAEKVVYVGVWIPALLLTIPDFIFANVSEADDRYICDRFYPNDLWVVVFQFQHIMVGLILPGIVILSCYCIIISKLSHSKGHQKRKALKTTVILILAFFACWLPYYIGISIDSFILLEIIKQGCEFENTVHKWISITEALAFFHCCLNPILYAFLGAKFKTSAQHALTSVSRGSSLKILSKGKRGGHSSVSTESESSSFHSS

inhibition [1] [%] | EC50 [2] [µM] | EC50 [5] [µM] | Compound | CC50 [3] [µM] | Activity [4]
6 | > 20 |  | C[C@@H](NC(=O)[C@H](CCCNC(=N)N)NC(=O)c1ccc(CN(Cc2ccc(F)cc2)Cc2cccnc2)cc1)c1cccc2ccccc12 | 37 | 
100 | 0.33 |  | C[C@H](NC(=O)[C@H](CCCNC(=N)N)NC(=O)c1ccc(CNCc2ccccn2)cc1)c1cccc2ccccc12 | 80 | 
51 |  |  | C[C@H](NC(=O)[C@H](CCCNC(=N)N)NC(=O)c1ccc(CN(CCc2ccncc2)CCc2ccc(F)cc2)cc1)c1cccc2ccccc12 |  | 
35 |  |  | C[C@H](NC(=O)[C@H](CCCNC(=N)N)NC(=O)c1ccc(CN(CCc2ccc(F)cc2)CCc2cccnc2)cc1)c1cccc2ccccc12 |  | 
36 |  |  | C[C@H](NC(=O)[C@H](CCCNC(=N)N)NC(=O)c1ccc(CN(CCc2ccc(F)cc2)Cc2cccnc2)cc1)c1cccc2ccccc12 |  | 
 | 0.058 |  | Cc1cn([C@H]2C[C@H](N=[N+]=[N-])[C@@H](CO)O2)c(=O)[nH]c1=O [ZIDOVUDINE] | 100 | 
16 |  |  | C[C@@H](NC(=O)[C@H](CCCNC(=N)N)NC(=O)c1ccc(CN(CCc2ccncc2)Cc2ccc(F)cc2)cc1)c1cccc2ccccc12 |  | 
0 | > 20 |  | C[C@@H](NC(=O)[C@H](CCCNC(=N)N)NC(=O)c1ccc(CN(Cc2ccc(F)cc2)Cc2ccccn2)cc1)c1cccc2ccccc12 | 35 | 
25 | > 20 |  | C[C@H](NC(=O)[C@H](CCCNC(=N)N)NC(=O)c1ccc(CN(CCc2ccccn2)Cc2ccc(F)cc2)cc1)c1cccc2ccccc12 | 24 | 
32 |  |  | C[C@H](NC(=O)[C@H](CCCNC(=N)N)NC(=O)c1ccc(CN(CCc2cccnc2)C(=O)c2ccc(F)cc2)cc1)c1cccc2ccccc12 |  | 
6 | > 20 |  | C[C@@H](NC(=O)[C@H](CCCNC(=N)N)NC(=O)c1ccc(CN(Cc2ccncc2)C(=O)c2ccc(F)cc2)cc1)c1cccc2ccccc12 | 45 | 
100 |  |  | N=C(N)NCCC[C@@H]1NC(=O)[C@H](CCCNC(=N)N)NC(=O)[C@@H](Cc2ccc(O)cc2)NC(=O)CNC(=O)[C@H](Cc2ccc3ccccc3c2)NC1=O | > 10 | 
26 |  |  | C[C@H](NC(=O)[C@H](CCCNC(=N)N)NC(=O)c1ccc(CN(CCc2ccc(F)cc2)Cc2ccncc2)cc1)c1cccc2ccccc12 |  | 
30 | > 4 |  | C[C@H](NC(=O)[C@H](CCCNC(=N)N)NC(=O)c1ccc(CN(Cc2ccc(F)cc2)Cc2ccccn2)cc1)c1cccc2ccccc12 | 11 | 
69 | > 11 |  | C[C@@H](NC(=O)[C@H](CCCNC(=N)N)NC(=O)c1ccc(CN(CCc2ccc(F)cc2)CCc2cccnc2)cc1)c1cccc2ccccc12 | 11 | inactive
60 | 13 |  | C[C@H](NC(=O)[C@H](CCCNC(=N)N)NC(=O)c1ccc(CN(CCc2cccnc2)Cc2ccc(F)cc2)cc1)c1cccc2ccccc12 | 65 | inactive
11 | > 20 |  | C[C@@H](NC(=O)[C@H](CCCNC(=N)N)NC(=O)c1ccc(CN(Cc2cccnc2)C(=O)c2ccc(F)cc2)cc1)c1cccc2ccccc12 | 45 | 
3 | > 20 |  | C[C@@H](NC(=O)[C@H](CCCNC(=N)N)NC(=O)c1ccc(CN(Cc2ccccn2)C(=O)c2ccc(F)cc2)cc1)c1cccc2ccccc12 | 38 | 
25 | > 20 |  | C[C@H](NC(=O)[C@H](CCCNC(=N)N)NC(=O)c1ccc(CN(CCc2ccncc2)C(=O)c2ccc(F)cc2)cc1)c1cccc2ccccc12 | 47 | 
 | 7.4 |  | C[C@@H](NC(=O)[C@H](CCCNC(=N)N)NC(=O)c1ccc(CNC(=O)c2ccc(C(F)(F)F)cc2)cc1)c1cccc2ccccc12 | 66 | 
23 | > 4 |  | C[C@H](NC(=O)[C@H](CCCNC(=N)N)NC(=O)c1ccc(CN(CCc2ccc(F)cc2)CCc2ccccn2)cc1)c1cccc2ccccc12 | 13 | 

inhibition [1] [%] | EC50 [2] [µM] | EC50 [5] [µM] | Compound | CC50 [3] [µM] | Activity [4]
27 | > 20 |  | C[C@H](NC(=O)[C@H](CCCNC(=N)N)NC(=O)c1ccc(CN(Cc2ccc(F)cc2)Cc2cccnc2)cc1)c1cccc2ccccc12 | 41 | 
79 | 11 |  | C[C@@H](NC(=O)[C@H](CCCNC(=N)N)NC(=O)c1ccc(CN(CCc2ccc(F)cc2)Cc2cccnc2)cc1)c1cccc2ccccc12 | 47 | inactive
4 | > 4 |  | C[C@@H](NC(=O)[C@H](CCCNC(=N)N)NC(=O)c1ccc(CN(CCc2ccccn2)Cc2ccc(F)cc2)cc1)c1cccc2ccccc12 | 23 | 
13 | > 20 |  | C[C@H](NC(=O)[C@H](CCCNC(=N)N)NC(=O)c1ccc(CN(Cc2ccncc2)C(=O)c2ccc(F)cc2)cc1)c1cccc2ccccc12 | 51 | 
0 |  |  | C[C@@H](NC(=O)[C@H](CCCNC(=N)N)NC(=O)c1ccc(CN(CCc2ccncc2)CCc2ccc(F)cc2)cc1)c1cccc2ccccc12 |  | 
15 |  |  | C[C@@H](NC(=O)[C@H](CCCNC(=N)N)NC(=O)c1ccc(CN(CCc2ccc(F)cc2)Cc2ccccn2)cc1)c1cccc2ccccc12 |  | 
13 | > 20 |  | C[C@@H](NC(=O)[C@H](CCCNC(=N)N)NC(=O)c1ccc(CN(CCc2ccc(F)cc2)CCc2ccccn2)cc1)c1cccc2ccccc12 | 27 | 
20 | 10 |  | C[C@H](NC(=O)[C@H](CCCNC(=N)N)NC(=O)c1ccc(CN(CCc2ccncc2)Cc2ccc(F)cc2)cc1)c1cccc2ccccc12 | 44 | inactive
12 | > 20 |  | C[C@@H](NC(=O)[C@H](CCCNC(=N)N)NC(=O)c1ccc(CN(Cc2ccncc2)Cc2ccc(F)cc2)cc1)c1cccc2ccccc12 | 39 | 
0 | > 20 |  | C[C@H](NC(=O)[C@H](CCCNC(=N)N)NC(=O)c1ccc(CN(CCc2ccccn2)C(=O)c2ccc(F)cc2)cc1)c1cccc2ccccc12 | 43 | 
22 |  |  | C[C@@H](NC(=O)[C@H](CCCNC(=N)N)NC(=O)c1ccc(CN(CCc2cccnc2)C(=O)c2ccc(F)cc2)cc1)c1cccc2ccccc12 |  | 
36 | > 20 |  | C[C@H](NC(=O)[C@H](CCCNC(=N)N)NC(=O)c1ccc(CN(Cc2ccccn2)C(=O)c2ccc(F)cc2)cc1)c1cccc2ccccc12 | 37 | 
12 |  |  | C[C@@H](NC(=O)[C@H](CCCNC(=N)N)NC(=O)c1ccc(CN(CCc2ccncc2)C(=O)c2ccc(F)cc2)cc1)c1cccc2ccccc12 |  | 
24 |  |  | C[C@@H](NC(=O)[C@H](CCCNC(=N)N)NC(=O)c1ccc(CN(CCc2cccnc2)Cc2ccc(F)cc2)cc1)c1cccc2ccccc12 |  | 
6 | > 20 |  | C[C@@H](NC(=O)[C@H](CCCNC(=N)N)NC(=O)c1ccc(CN(CCc2ccccn2)C(=O)c2ccc(F)cc2)cc1)c1cccc2ccccc12 | 41 | 
44 |  |  | C[C@@H](NC(=O)[C@H](CCCNC(=N)N)NC(=O)c1ccc(CN(CCc2ccc(F)cc2)Cc2ccncc2)cc1)c1cccc2ccccc12 |  | 
14 | > 20 |  | C[C@H](NC(=O)[C@H](CCCNC(=N)N)NC(=O)c1ccc(CN(Cc2cccnc2)C(=O)c2ccc(F)cc2)cc1)c1cccc2ccccc12 | 57 | 
16 | > 4 |  | C[C@H](NC(=O)[C@H](CCCNC(=N)N)NC(=O)c1ccc(CN(CCc2ccc(F)cc2)Cc2ccccn2)cc1)c1cccc2ccccc12 | 9.9 | 
16 | 8 |  | C[C@H](NC(=O)[C@H](CCCNC(=N)N)NC(=O)c1ccc(CN(Cc2ccncc2)Cc2ccc(F)cc2)cc1)c1cccc2ccccc12 | 44 | inactive
 |  | 0.055 | COC[C@@H](c1ccc(C(F)(F)F)cc1)N1CCN(C2(C)CCN(C(=O)c3c(C)ncnc3C)CC2)C[C@@H]1C [VICRIVIROC] |  | 
